Assays:
[1] = Michaelis-Menten constant was measured against adenylate cyclase stimulation of cAMP formation in striatal homogenates; type: ADME, tissue-based; settings: tissue homogenate
Rattus norvegicus [2] = assay: Level of compound in rat cerebellum at dose 45 umol/kg administered intraperitoneally; type: functional, organism-based
Summary of the method: (§1)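 Female Wistar rats (170–200 g) given 45 μmol/kg ip or sc, killed 60 min later. Striatum, cerebellum and cortex were frozen and homogenised in 0.1 M perchloric acid, purified on Sephadex G10 and analysed by HPLC-ECD. O-methyl metabolite was read at 27% methanol and 750 mV. Values pmol/g tissue, n = 3.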

Rattus norvegicus [3] = assay: Level of compound in rat intraperitoneally; type: functional, organism-based
Rattus norvegicus [4] = assay: Motor activity effect in reserpinized rat with tropolone pretreatment at 10 umol/kg, ip expressed as accumulation counts 0-30 min after treatment; type: functional
Summary of the method: (§2)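 Male Sprague-Dawley rats given reserpine 5 mg/kg ip 18 h before; some also given tropolone 50 mg/kg 30 min before. Compound given sc in the neck, or ip where stated. Locomotion recorded by photocell motility meters, one rat per cage, as accumulated counts over 0–30 min, mean ± SEM.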

Rattus norvegicus [5] = assay: Level of compound in rat striatum at dose 45 umol/kg administered subcutaneously; type: functional, organism-based; summary of the method: as §1
Rattus norvegicus [6] = assay: Motor activity effect in reserpinized rat with tropolone pretreatment at 50 umol/kg, ip expressed as accumulation counts 0-30 min after treatment; type: functional; summary of the method: as §2
Rattus norvegicus [7] = assay: Presynaptic activity at the level of DA metabolism was determined at dose 45 umol/kg on striatal level of HVA; type: functional
Summary of the method: (§3)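 Female Wistar rats given 45 μmol/kg sc; striatal DOPAC and HVA measured by HPLC with electrochemical detection, compared with saline controls by Student's t test.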

Rattus norvegicus [8] = assay: Level of compound 5 in rat striatum at dose 45 umol/kg administered subcutaneously; type: functional, organism-based; summary of the method: as §1
Rattus norvegicus [9] = species on record: Rattus norvegicus; assay: Dopa accumulation was evaluated in limbic system of male Sprague-Dawley rat; type: functional
Summary of the method: (§4)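 Male Sprague-Dawley rats, 200–300 g; drug in saline given sc after NSD 1015 decarboxylase inhibition; Dopa measured by HPLC with electrochemical detection. Dose-response curves from four to six dose levels per substance and brain area; ED50 estimated as the dose giving half-maximal decrease of Dopa level.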

Rattus norvegicus [10] = assay: Level of compound 5 in rat cortex at dose 45 umol/kg administered intraperitoneally; type: functional, organism-based; summary of the method: as §1
Rattus norvegicus [11] = assay: Level of compound in rat cerebellum at dose 45 umol/kg administered subcutaneously; type: functional, organism-based; summary of the method: as §1
Rattus norvegicus [12] = assay: Level of compound 5 in rat cerebellum at dose 45 umol/kg administered subcutaneously; type: functional, organism-based; summary of the method: as §1
Rattus norvegicus [13] = assay: Motor activity effect in reserpinized rat at 213 umol/kg, sc expressed as accumulation counts 0-30 min after treatment; type: functional
Rattus norvegicus [14] = assay: Level of compound in rat cortex at dose 45 umol/kg administered intraperitoneally; type: functional, organism-based; summary of the method: as §1
Rattus norvegicus [15] = species on record: Rattus norvegicus; assay: Dopa accumulation was evaluated in corpus striatum of male Sprague-Dawley rat; type: functional; summary of the method: as §4
Rattus norvegicus [16] = assay: Level of compound 5 in rat cerebellum at dose 45 umol/kg administered intraperitoneally; type: functional, organism-based; summary of the method: as §1
Rattus norvegicus [17] = assay: Level of compound in rat cortex at dose 45 umol/kg administered subcutaneously; type: functional, organism-based; summary of the method: as §1
Rattus norvegicus [18] = assay: Level of compound 5 in rat intraperitoneally; type: functional, organism-based; summary of the method: as §1
Rattus norvegicus [19] = assay: Level of compound 5 in rat cortex at dose 45 umol/kg administered subcutaneously; type: functional, organism-based; summary of the method: as §1
Rattus norvegicus [20] = assay: Presynaptic activity at the level of DA metabolism was determined at dose 45 umol/kg on striatal level of DOPAC; type: functional; summary of the method: as §3

| Km [1] [µM] | Compound | Level (Rattus norvegicus [2]) [pmol/g] | Level (Rattus norvegicus [3]) [pmol/g] | Motor activity (Rattus norvegicus [4]) | Level (Rattus norvegicus [5]) [pmol/g] | Motor activity (Rattus norvegicus [6]) | Control (Rattus norvegicus [7]) [%] | Level (Rattus norvegicus [8]) [pmol/g] | ED50 (Rattus norvegicus [9]) [µmol/kg] | Level (Rattus norvegicus [10]) [pmol/g] | Level (Rattus norvegicus [11]) [pmol/g] | Level (Rattus norvegicus [12]) [pmol/g] | Motor activity (Rattus norvegicus [13]) | Level (Rattus norvegicus [14]) [pmol/g] | ED50 (Rattus norvegicus [15]) [µmol/kg] | Level (Rattus norvegicus [16]) [pmol/g] | Level (Rattus norvegicus [17]) [pmol/g] | Level (Rattus norvegicus [18]) [pmol/g] | Level (Rattus norvegicus [19]) [pmol/g] | Control (Rattus norvegicus [20]) [%] |
| --- | --- | --- | --- | --- | --- | --- | --- | --- | --- | --- | --- | --- | --- | --- | --- | --- | --- | --- | --- | --- |
| 7.8 | NCCc1ccc(O)c(O)c1 [DOPAMINE] |  |  |  |  |  |  |  |  |  |  |  |  |  |  |  |  |  |  |  |
|  | CCCN1CCC[C@@H](c2cccc(O)c2)C1 [PRECLAMOL] | 3430 | 5380 | 23 | 20300 | 77 | 123 | 89 | 0.8 | 280 | 16100 | 174 | 12 | 5790 | 1.7 | 104 | 21100 | 174 | 243 | 118 |

— ChEMBL document CHEMBL1123228, “Enantiomers of 3-(3,4-dihydroxyphenyl)- and 3-(3-hydroxyphenyl)-N-n-propylpiperidine: central pre- and postsynaptic dopaminergic effects and pharmacokinetics” (J Med Chem, 1986)
